Results as given in ChEMBL document CHEMBL4364240, “Tetracyclines as Inhibitors of Pre-microRNA Maturation: A Disconnection between RNA Binding and Inhibition” (ACS Med Chem Lett, 2019).
The source made the active and inactive calls. The calls are words filed in the database; no cut-off is given here.

What was measured:
[1] = target: microRNA 21; assay: Inhibition of Dicer mediated biotinylated pre-miRNA-21 (unknown origin) maturation preincubated for 15 mins followed by pre-miRNA-21 addition and measured after 5 hrs by cat-ELCCA; assay type: nucleic-acid assay
Procedure, shortened: (§1)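 Dose-response cat-ELCCA in which Dicer is in excess over the biotinylated pre-miRNA substrate to ensure adequate signal-to-background. IC50 values are derived from the inhibition curves and reported as 95% confidence intervals.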

[2] = Inhibition of biotinylated pre-let-7d microRNA (unknown origin) maturation preincubated for 15 mins followed by Pre-let-7d addition and measured after 5 hrs by cat-ELCCA; procedure, shortened: as §1
[3] = target: microRNA 21; assay: Binding affinity to biotinylated pre-miRNA-21 (unknown origin) by SPR analysis; assay type: nucleic-acid assay
[4] = test system: microRNA 21; assay: Inhibition of Dicer mediated 5'-biotinylated PEG linked pre-miRNA-21 (unknown origin) maturation; assay type: nucleic-acid assay
[5] = test system: microRNA 21; assay: Inhibition of Dicer mediated biotinylated pre-miRNA-21 (unknown origin) maturation at 1 mM measured after 15 mins by cat-ELCCA relative to control; assay type: nucleic-acid assay
Procedure, shortened: (§2)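 Single-point cat-ELCCA screen at 1.0 mM compound. Recombinant Dicer is used in excess over the pre-miRNA substrate to give enough signal-to-background. The read-out is percent inhibition of processing.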

[6] = Inhibition of biotinylated pre-let-7d (unknown origin) maturation at 1 mM preincubated for 15 mins followed by Pre-let-7d addition and measured after 5 hrs by cat-ELCCA; procedure, shortened: as §2
[7] = Binding affinity to biotinylated pre-let-7d microRNA (unknown origin) by SPR analysis
[8] = test system: microRNA 21; assay: […] miR-21 RNA in human HeLA cells transfected with pmir21 vector incubated for 48 hrs by Dual-Glo luciferase assay; assay type: cell-based
[9] = test system: microRNA 21; assay: […] miR-21 RNA in human HeLA cells transfected with pmirGLO empty vector incubated for 48 hrs by Dual-Glo luciferase assay; assay type: cell-based
[10] = test system: Escherichia coli; assay: Inhibition of Escherichia coli RNase 3 dsRBD assessed as inhibition of pre-miRNA-21 maturation incubated for 0.5 to 1 hr
[11] = test system: microRNA 21; assay: Inhibition of Dicer mediated biotinylated pre-miRNA-21 (unknown origin) maturation in presence of 1;1 ratio of CaCl2 and MgCl2 preincubated for 15 mins followed by pre-miRNA-21 addition and measured after 5 hrs by cat-ELCCA; assay type: nucleic-acid assay
[12] = test system: microRNA 21; assay: Inhibition of Dicer mediated biotinylated pre-miRNA-21 (unknown origin) maturation in presence of 1 to 3 mM MgCl2 preincubated for 15 mins followed by pre-miRNA-21 addition and measured after 5 hrs by cat-ELCCA; assay type: nucleic-acid assay

O=c1nc(/C=C/c2ccc(O)c(O)c2)oc2ccccc12
IC50 [1]: 692 µM | IC50 [2]: Not Active

COc1ccc(-c2cc(-c3cc(OC)ccc3O)[nH]n2)cc1
IC50 [1]: 148 µM | IC50 [2]: Not Active

Nc1ccc(-c2nc3cc(-c4nc5ccccc5o4)ccc3[nH]2)cc1
IC50 [1]: 229 µM | IC50 [2]: Not Active

CN1c2ccccc2C(C)(C)C12C=Cc1cc(O)ccc1O2 (centres undefined)
IC50 [1]: 15 µM | IC50 [2]: Not Active

CN1CCN(c2ccc3nc(-c4ccc5nc(-c6ccc(O)cc6)[nH]c5c4)[nH]c3c2)CC1
Kd ([3]; read-out: Kd): 0.1 to 0.7 µM

Oc1ccc(-c2csc(Cc3c[nH]c4ccccc34)n2)cc1O
IC50 [1]: 398 µM | IC50 [2]: Not Active

O=c1oc2c(-c3cccc(Cl)c3)cc(O)cc2s1
IC50 [1]: 645 µM | IC50 [2]: Not Active

CC(=O)Oc1cccc2c1C(=O)C1=C(O)[C@]3(OC(C)=O)C(=O)C(C(N)=O)=C(O)[C@@H](N(C)C)[C@@H]3[C@@H](OC(C)=O)[C@@H]1[C@]2(C)OC(C)=O
inhibition [4]: Active

CN(C)[C@@H]1C(O)=C(C(N)=O)C(=O)[C@@]2(O)C(O)=C3C(=O)c4c(O)ccc(Cl)c4[C@@H](O)[C@H]3C[C@@H]12
inhibition [5]: 40 to 100%

CN(C)[C@H]1C(O)=C(C(N)=O)C(=O)[C@@]2(O)C(O)=C3C(=O)c4c(O)cccc4[C@@](C)(O)[C@H]3C[C@@H]12
inhibition [5]: 40 to 100%

CN(C)c1cc(NC(=O)CNC(C)(C)C)c(O)c2c1C[C@H]1C[C@H]3[C@H](N(C)C)C(O)=C(C(N)=O)C(=O)[C@@]3(O)C(O)=C1C2=O
inhibition [5]: 40 to 100%

CN1CCN(c2ccc3[nH]c(-c4ccc5[nH]c(-c6ccc(O)cc6)nc5c4)nc3c2)CC1
inhibition [5]: inactive | inhibition [6]: inactive

Cc1c2c(c(O)c3c(O)cccc13)C(=O)[C@]1(O)C(=O)C(C(N)=O)=C(O)[C@@H](N(C)C)[C@@H]1C2
inhibition [5]: 40 to 100%

CN(C)[C@@H]1C(O)=C(C(N)=O)C(=O)[C@@]2(O)C(O)=C3C(=O)c4c(O)ccc(Cl)c4[C@@](C)(O)[C@H]3C[C@@H]12 [CHLORTETRACYCLINE]
inhibition [5]: 40 to 100% | IC50 [1]: 155 to 274 µM | IC50 ([2]; read-out: IC50): 237 to 307 µM

C[C@H]1c2cccc(O)c2C(=O)C2=C(O)[C@]3(O)C(=O)C(C(N)=O)=C(O)[C@@H](N(C)C)[C@@H]3[C@@H](O)[C@@H]21 [DOXYCYCLINE]
inhibition [5]: 40 to 100% | IC50 [1]: 433 to 1410 µM | IC50 ([2]; read-out: IC50): 433 to 1300 µM

NC[C@@H]1O[C@H](O[C@H]2[C@@H](O)[C@H](O[C@@H]3[C@@H](O)[C@H](N)C[C@H](N)[C@H]3O[C@H]3O[C@H](CN)[C@@H](O)[C@H](O)[C@H]3N)O[C@@H]2CO)[C@H](N)[C@@H](O)[C@@H]1O [FRAMYCETIN]
Kd ([3]; read-out: Kd): 0.1 to 0.7 µM | inhibition [5]: inactive | inhibition [6]: inactive

NC(=O)C1=C(O)C[C@@H]2C[C@@H]3Cc4cccc(O)c4C(=O)C3=C(O)[C@]2(O)C1=O [INCYCLINIDE]
Kd [3]: Not Active | IC50 [1]: 358 to 469 µM | inhibition [1]: Dose-dependent effect | inhibition [2]: Dose-dependent effect | IC50 ([2]; read-out: IC50): 383 to 775 µM | Kd [7]: Not Active

NC[C@H]1O[C@H](O[C@H]2[C@H](O)[C@@H](O[C@H]3O[C@H](CO)[C@@H](O)[C@H](N)[C@H]3O)[C@H](N)C[C@@H]2N)[C@H](O)[C@@H](O)[C@@H]1O [KANAMYCIN]
Kd ([3]; read-out: Kd): 0.1 to 0.7 µM | inhibition [5]: inactive | inhibition [6]: inactive

C=C1c2c(Cl)ccc(O)c2C(=O)C2=C(O)[C@]3(O)C(=O)C(C(N)=O)=C(O)[C@@H](N(C)C)[C@@H]3[C@@H](O)[C@H]12 [MECLOCYCLINE]
Kd ([3]; read-out: Kd): 2.1 µM | Activity [8]: inactive | Activity [9]: inactive | inhibition [5]: 40 to 100% | IC50 [1]: 62 to 196 µM | IC50 ([2]; read-out: IC50): 80 to 240 µM | Kd ([7]; read-out: Kd): 5.8 µM

C=C1c2cccc(O)c2C(=O)C2=C(O)[C@]3(O)C(=O)C(C(N)=O)=C(O)[C@@H](N(C)C)[C@@H]3[C@@H](O)[C@H]12 [METHACYCLINE]
inhibition [10]: Active | Kd ([3]; read-out: Kd): 9.9 µM | Activity [8]: inactive | Activity [9]: inactive | inhibition [5]: 40 to 100% | inhibition [11]: Active | IC50 [1]: 56 to 437 µM | IC50 ([2]; read-out: IC50): 97 to 749 µM | inhibition [12]: Active | Kd ([7]; read-out: Kd): 17 µM

CN(C)c1ccc(O)c2c1C[C@H]1C[C@H]3[C@H](N(C)C)C(O)=C(C(N)=O)C(=O)[C@@]3(O)C(O)=C1C2=O [MINOCYCLINE]
inhibition [5]: 40 to 100% | IC50 [1]: 305 to 539 µM | IC50 ([2]; read-out: IC50): 437 to 744 µM

CN(C)[C@@H]1C(O)=C(C(N)=O)C(=O)[C@@]2(O)C(O)=C3C(=O)c4c(O)cccc4[C@@](C)(O)[C@H]3[C@H](O)[C@@H]12 [OXYTETRACYCLINE]
inhibition [5]: 40 to 100% | IC50 [1]: 200 to 918 µM | IC50 ([2]; read-out: IC50): 431 to 1020 µM

CN[C@@H]1[C@H](O[C@H]2[C@H](O[C@H]3[C@H](O)[C@@H](O)[C@H](N=C(N)N)[C@@H](O)[C@@H]3N=C(N)N)O[C@@H](C)[C@]2(O)C=O)O[C@@H](CO)[C@H](O)[C@H]1O [STREPTOMYCIN]
Kd ([3]; read-out: Kd): 0.1 to 0.7 µM | inhibition [5]: inactive | inhibition [6]: inactive

CN(C)[C@@H]1C(O)=C(C(N)=O)C(=O)[C@@]2(O)C(O)=C3C(=O)c4c(O)cccc4[C@@](C)(O)[C@H]3C[C@@H]12 [TETRACYCLINE]
Activity [8]: inactive | Activity [9]: inactive | inhibition [5]: 40 to 100% | IC50 [1]: 434 to 1000 µM | IC50 ([2]; read-out: IC50): 421 to 865 µM
